Reference: ChEMBL document CHEMBL1255509, “Structure-activity relationship of boronic acid derivatives of tyropeptin: proteasome inhibitors” (Bioorg Med Chem Lett, 2010)

Experiments:
[1] = Inhibition of chymotrypsin like activity of partially purified human proteasome; type: subcellular
In short: (§1)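 Purified 20S proteasome isolated from human erythrocytes served as the enzyme source. Inhibition is reported as IC50.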

[2] = Cytotoxicity against human RPMI8226 cells; type: cell-based; conditions: RPMI-8226
[3] = Inhibition of caspase like activity of partially purified human proteasome; type: subcellular; in short: as §1
[4] = Inhibition of trypsin like activity of partially purified human proteasome; type: subcellular; in short: as §1

| SMILES | IC50 [1] [nM] | IC50 [2] [nM] | IC50 [3] [nM] | IC50 [4] [nM] |
| --- | --- | --- | --- | --- |
| COc1ccc(C[C@H](NC(=O)[C@@H](NC(=O)[C@H](Cc2ccc(OC)cc2)NC(=O)c2ccc(Cl)cn2)C(C)C)B(O)O)cc1 | 83 | 39 | 16000 | 15000 |
| COc1ccc(C[C@H](NC(=O)[C@@H](NC(=O)[C@H](Cc2ccc(OC)cc2)NC(=O)c2cccc(OC)n2)C(C)C)B(O)O)cc1 | 59 | 51 | 35000 | 21000 |
| COc1ccc(C[C@H](NC(=O)CNC(=O)[C@H](Cc2ccc(OC)cc2)NC(=O)c2ccccn2)B(O)O)cc1 | 260 | 24 | 34000 | > 40000 |
| COc1ccc(C[C@H](NC(=O)[C@@H](NC(=O)[C@H](Cc2ccc(OC)cc2)NC(=O)c2ncccc2C)C(C)C)B(O)O)cc1 | 85 | 14 | > 40000 | 20000 |
| COc1ccc(C[C@H](NC(=O)[C@@H](NC(=O)[C@H](Cc2ccc(OC)cc2)NC(=O)c2ncccc2F)C(C)C)B(O)O)cc1 | 140 | 4.9 | 25000 | 24000 |
| COc1ccc(C[C@H](NC(=O)[C@@H](NC(=O)[C@H](Cc2ccc(OC)cc2)NC(=O)c2ccc(Br)cn2)C(C)C)B(O)O)cc1 | 93 | 46 | 24000 | 14000 |
| COc1ccc(C[C@H](NC(=O)[C@@H](NC(=O)[C@H](Cc2ccc(OC)cc2)NC(=O)c2cccc(F)n2)C(C)C)B(O)O)cc1 | 110 | 15 | 27000 | 20000 |
| COc1ccc(C[C@H](NC(=O)[C@@H](NC(=O)[C@H](Cc2ccc(OC)cc2)NC(=O)c2ccncc2)C(C)C)B(O)O)cc1 | 2300 | 870 | > 40000 | > 40000 |
| COc1ccc(C[C@H](NC(=O)[C@@H](NC(=O)[C@H](Cc2ccc(OC)cc2)NC(=O)c2ccc(OC)cn2)C(C)C)B(O)O)cc1 | 94 | 13 | 21000 | 14000 |
| COc1ccc(C[C@H](NC(=O)[C@@H](NC(=O)[C@H](Cc2ccc(OC)cc2)NC(=O)c2cc(Br)ccn2)C(C)C)B(O)O)cc1 | 95 | 47 | 17000 | 14000 |
| COc1ccc(C[C@H](NC(=O)[C@@H](NC(=O)[C@H](Cc2ccc(OC)cc2)NC(=O)c2ccc(F)cn2)C(C)C)B(O)O)cc1 | 81 | 19 | 30000 | 14000 |
| COc1ccc(C[C@H](NC(=O)[C@@H](NC(=O)[C@H](Cc2ccc(OC)cc2)NC(=O)c2cc(C)ccn2)C(C)C)B(O)O)cc1 | 140 | 14 | 30000 | 20000 |
| COc1ccc(C[C@H](NC(=O)[C@@H](NC(=O)[C@H](Cc2ccc(OC)cc2)NC(=O)c2nc(Cl)ccc2Cl)C(C)C)B(O)O)cc1 | 53 | 14 | 26000 | 13000 |
| COc1ccc(C[C@H](NC(=O)[C@@H](NC(=O)[C@H](Cc2ccc(OC)cc2)NC(=O)c2ccc3cnccc3c2)C(C)C)B(O)O)cc1 | 380 | 260 | > 40000 | > 40000 |
| COc1ccc(C[C@H](NC(=O)[C@@H](NC(=O)[C@H](Cc2ccc(OC)cc2)NC(=O)c2cccc(O)n2)C(C)C)B(O)O)cc1 | 240 | 340 | 26000 | 21000 |
| COc1ccc(C[C@H](NC(=O)[C@@H](NC(=O)[C@H](Cc2ccc(OC)cc2)NC(=O)c2cc(C(F)(F)F)ccn2)C(C)C)B(O)O)cc1 | 150 | 53 | 25000 | 20000 |
| COc1ccc(C[C@H](NC(=O)[C@@H](NC(=O)[C@H](Cc2ccc(OC)cc2)NC(=O)c2cccc(Br)n2)C(C)C)B(O)O)cc1 | 92 | 44 | 27000 | 14000 |
| COc1ccc(C[C@H](NC(=O)[C@@H](NC(=O)[C@H](Cc2ccc(OC)cc2)NC(=O)c2cc(OC)ccn2)C(C)C)B(O)O)cc1 | 87 | 13 | 20000 | 16000 |
| COc1ccc(C[C@H](NC(=O)[C@@H](NC(=O)[C@H](Cc2ccc(OC)cc2)NC(=O)Cc2ccc3ccccc3c2)C(C)C)B(O)O)cc1 | 22 | 170 | 29000 | 12000 |
| COc1ccc(C[C@H](NC(=O)[C@@H](NC(=O)[C@H](Cc2ccc(OC)cc2)NC(=O)c2ncccc2Cl)C(C)C)B(O)O)cc1 | 83 | 9.7 | 20000 | 20000 |
| COc1ccc(C[C@H](NC(=O)[C@@H](NC(=O)[C@H](Cc2ccc(OC)cc2)NC(=O)c2ccc(C)cn2)C(C)C)B(O)O)cc1 | 120 | 14 | 30000 | 14000 |
